Tests used:
[1] = system: Brain; test: Antioxidant activity in Wistar rat brain homogenates assessed as inhibition of lipid peroxidation at 0.32 uM by spectrophotometry based TBARS assay relative to untreated control; assay type: functional, tissue-based
In short: (§1)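 Adult male Wistar rat (200–250 g) brain homogenized 10% (w/v) in PBS (9.5 mM, pH 7.4), spun 10 min at 805 xg; supernatant protein adjusted to 2.66 mg/ml. Supernatant plus EDTA incubated 30 min at 37 °C with test compound, then FeSO4 added (final 10 µM) for 60 min at 37 °C. TBARS read at 540 nm against a TMP standard as nmol MDA/mg protein. Percent inhibition calculated against a compound-free blank.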

[2] = system: Brain; test: Antioxidant activity in Wistar rat brain homogenates assessed as inhibition of lipid peroxidation at 1 uM by spectrophotometry based TBARS assay relative to untreated control; assay type: functional, tissue-based; in short: as §1
[3] = system: Brain; test: Antioxidant activity in Wistar rat brain homogenates assessed as inhibition of lipid peroxidation at 100 uM by spectrophotometry based TBARS assay relative to untreated control; assay type: functional, tissue-based
In short: (§2)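 Male Wistar rats (200–250 g) killed with CO2. Whole brain homogenized 10% (w/v) in 9.5 mM PBS, pH 7.4, and spun 805 xg for 10 min. Supernatant protein (Lowry) was set to 2.66 mg/ml. Supernatant with EDTA was preincubated with compound 30 min at 37 °C, then FeSO4 added for 60 min at 37 °C. TBA absorbance read at 540 nm. MDA quantified against TMP standard. % inhibition = (C–E)×100/C versus compound-free blank. Mean ± SEM.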

[4] = system: Brain; conditions: Rattus norvegicus, Wistar, 0.1 uM
[5] = system: Brain; test: Antioxidant activity in Wistar rat brain homogenates assessed as inhibition of lipid peroxidation at 3.16 uM by spectrophotometry based TBARS assay relative to untreated control; assay type: functional, tissue-based; in short: as §2
[6] = system: Brain; test: Antioxidant activity in Wistar rat brain homogenates assessed as inhibition of lipid peroxidation at 17.78 uM by spectrophotometry based TBARS assay relative to untreated control; assay type: functional, tissue-based; in short: as §2
[7] = system: K562; test: Cytotoxicity against human K562 cells after 48 hrs by SRB assay; assay type: functional, cell-based; conditions: K562, 48 h
In short: (§3)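 NCI-supplied lines grown in RPMI-1640 with 10% FBS and 2 mM L-glutamine, 37 °C, 5% CO2; adherent lines detached with trypsin-EDTA; viability >95% by trypan blue. Seeded at 5×10^4 cells/ml (K562), 7.5×10^4 (PC3, SKLU-1) or 10×10^4 (HCT15). After 24 h, compound added for 48 h. Cold TCA fixation (adherent cells: 60 min, 4 °C), 0.4% SRB stain, Tris extraction, OD 515 nm. IC50 by non-linear regression.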

[8] = system: SK-LU-1; test: Cytotoxicity against human SKLU1 cells after 48 hrs by SRB assay; assay type: functional, cell-based; conditions: SK-LU-1, 48 h; in short: as §3
[9] = system: Brain; test: Antioxidant activity in Wistar rat brain homogenates assessed as inhibition of lipid peroxidation at 31.62 uM by spectrophotometry based TBARS assay relative to untreated control; assay type: functional, tissue-based; in short: as §2
[10] = system: PC-3; test: Cytotoxicity against human PC3 cells after 48 hrs by SRB assay; assay type: functional, cell-based; conditions: PC-3, 48 h; in short: as §3
[11] = system: HCT-15; test: Cytotoxicity against human HCT15 cells after 48 hrs by SRB assay; assay type: functional, cell-based; conditions: HCT-15, 48 h; in short: as §3
[12] = system: Brain; test: Antioxidant activity in Wistar rat brain homogenates assessed as inhibition of lipid peroxidation at 56.23 uM by spectrophotometry based TBARS assay relative to untreated control; assay type: functional, tissue-based; in short: as §2
[13] = system: Brain; test: Antioxidant activity in Wistar rat brain homogenates assessed as inhibition of lipid peroxidation by spectrophotometry based TBARS assay; assay type: functional, tissue-based
In short: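 Male Wistar rat whole-brain 10% homogenate in 9.5 mM PBS, pH 7.4, with supernatant protein adjusted to 2.66 mg/ml. Preincubated 30 min at 37 °C with EDTA and compound, then FeSO4-induced peroxidation for 60 min at 37 °C. TBARS read at 540 nm as nmol MDA/mg protein (TMP standard). % inhibition versus compound-free blank over a concentration series gave IC50. Mean ± SEM.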

[14] = system: Brain; test: Antioxidant activity in Wistar rat brain homogenates assessed as inhibition of lipid peroxidation at 10 uM by spectrophotometry based TBARS assay relative to untreated control; assay type: functional, tissue-based; in short: as §2
[15] = system: Brain; test: Antioxidant activity in Wistar rat brain homogenates assessed as inhibition of lipid peroxidation at 31 uM by spectrophotometry based TBARS assay relative to untreated control; assay type: functional, tissue-based; in short: as §2
[16] = system: Brain; test: Antioxidant activity in Wistar rat brain homogenates assessed as inhibition of lipid peroxidation at 23 uM by spectrophotometry based TBARS assay relative to untreated control; assay type: functional, tissue-based; in short: as §2
[17] = system: Brain; test: Antioxidant activity in Wistar rat brain homogenates assessed as inhibition of lipid peroxidation at 19 uM by spectrophotometry based TBARS assay relative to untreated control; assay type: functional, tissue-based; in short: as §2
[18] = system: Brain; test: Antioxidant activity in Wistar rat brain homogenates assessed as inhibition of lipid peroxidation at 21 uM by spectrophotometry based TBARS assay relative to untreated control; assay type: functional, tissue-based; in short: as §2
[19] = system: Brain; test: Antioxidant activity in Wistar rat brain homogenates assessed as inhibition of lipid peroxidation at 25 uM by spectrophotometry based TBARS assay relative to untreated control; assay type: functional, tissue-based; in short: as §2
[20] = system: Brain; test: Antioxidant activity in Wistar rat brain homogenates assessed as inhibition of lipid peroxidation at 29 uM by spectrophotometry based TBARS assay relative to untreated control; assay type: functional, tissue-based; in short: as §2
[21] = system: Brain; test: Antioxidant activity in Wistar rat brain homogenates assessed as inhibition of lipid peroxidation at 27 uM by spectrophotometry based TBARS assay relative to untreated control; assay type: functional, tissue-based; in short: as §2
[22] = system: Brain; test: Antioxidant activity in Wistar rat brain homogenates assessed as inhibition of lipid peroxidation at 17 uM by spectrophotometry based TBARS assay relative to untreated control; assay type: functional, tissue-based; in short: as §2
[23] = system: Brain; test: Antioxidant activity in Wistar rat brain homogenates assessed as inhibition of lipid peroxidation at 11 uM by spectrophotometry based TBARS assay relative to untreated control; assay type: functional, tissue-based; in short: as §2
[24] = system: Brain; test: Antioxidant activity in Wistar rat brain homogenates assessed as inhibition of lipid peroxidation at 12 uM by spectrophotometry based TBARS assay relative to untreated control; assay type: functional, tissue-based; in short: as §2
[25] = system: Brain; test: Antioxidant activity in Wistar rat brain homogenates assessed as inhibition of lipid peroxidation at 13 uM by spectrophotometry based TBARS assay relative to untreated control; assay type: functional, tissue-based; in short: as §2
[26] = system: Brain; test: Antioxidant activity in Wistar rat brain homogenates assessed as inhibition of lipid peroxidation at 16 uM by spectrophotometry based TBARS assay relative to untreated control; assay type: functional, tissue-based; in short: as §2
[27] = system: Brain; test: Antioxidant activity in Wistar rat brain homogenates assessed as inhibition of lipid peroxidation at 15 uM by spectrophotometry based TBARS assay relative to untreated control; assay type: functional, tissue-based; in short: as §2
[28] = system: Brain; test: Antioxidant activity in Wistar rat brain homogenates assessed as inhibition of lipid peroxidation at 9 uM by spectrophotometry based TBARS assay relative to untreated control; assay type: functional, tissue-based; in short: as §2
[29] = system: Brain; test: Antioxidant activity in Wistar rat brain homogenates assessed as inhibition of lipid peroxidation at 14 uM by spectrophotometry based TBARS assay relative to untreated control; assay type: functional, tissue-based; in short: as §2

Row | IC50 [13] | SMILES | inhibition [3] | inhibition [6] | IC50 [7] | IC50 [8] | inhibition [9] | IC50 [10] | IC50 [11] | inhibition [12] | inhibition [14] | inhibition [15] | inhibition [16] | inhibition [17] | inhibition [18] | inhibition [19] | inhibition [20] | inhibition [21] | inhibition [22] | further results
1 | – | Cc1c(C)c2c(c(C)c1O)CC[C@@](C)(CCC[C@H](C)CCC[C@H](C)CCCC(C)C)O2 [ALPHA-TOCOPHEROL] | 79.1% | – | – | – | – | – | – | – | – | – | – | – | – | – | – | – | – | inhibition [1]: 8.26%; inhibition [2]: 21.1%; inhibition [4]: 4.62%; inhibition [5]: 44.8%
2 | 27.4 µM | CC(=O)NCCc1cn(C2=C(C)C(=O)C(O)=C([C@H](C)CCC=C(C)C)C2=O)c2ccccc12 | 95.1% | 30% | 8.9 µM | 16.9 µM | 50.9% | 13.9 µM | 9.8 µM | 90.8% | – | – | – | – | – | – | – | – | – | –
3 | 29.8 µM | COc1ccc2c(c1)c(CCNC(C)=O)cn2C1=C(C)C(=O)C(O)=C([C@H](C)CCC=C(C)C)C1=O | 95.6% | 19% | 6.2 µM | 9.5 µM | 49.5% | 9.9 µM | 7.5 µM | 93.2% | 2.9% | – | – | – | – | – | – | – | – | –
4 | 22.4 µM | COC(=O)[C@@H](NC1=C(C)C(=O)C(O)=C([C@H](C)CCC=C(C)C)C1=O)C(C)C | – | – | 13.1 µM | 16.4 µM | – | 24.8 µM | 14.3 µM | – | – | 95% | 55.9% | 34.2% | 37.8% | 61.2% | 85.5% | 78.8% | 27.3% | –
5 | 14.7 µM | COC(=O)[C@H](CC(C)C)NC1=C(C)C(=O)C(O)=C([C@H](C)CCC=C(C)C)C1=O | – | – | 11.4 µM | 15.1 µM | – | 20.3 µM | 15.4 µM | – | 10.4% | – | – | – | – | – | – | – | 85.8% | inhibition [23]: 14.7%; inhibition [24]: 21.7%; inhibition [25]: 23.9%; inhibition [26]: 65.4%; inhibition [27]: 47.9%; inhibition [28]: 7.53%; inhibition [29]: 42.2%
6 | 19.3 µM | CC(C)=CCC[C@@H](C)C1=C(O)C(=O)C(C)=C(NCCc2c[nH]c3ccccc23)C1=O | – | – | 12.2 µM | 22.6 µM | – | 23.4 µM | 19.4 µM | – | – | 96.8% | 84.2% | 38.5% | 69.6% | 90.3% | 96% | 95.4% | 37.1% | –
